Screening data as filed in PubChem.
HKDC1 inh = HKDC1 (human) hexokinase inhibition. Q2TB90. recombinant HKDC1, G6PDH/diaphorase resazurin coupled fluorescence. inhibition, % at 20 µM. 340,000 compounds, 0.16% hits. AID 493160;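 active = inhibition above about 35% when tested at 20 µM, limit read from the data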;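 note: plate controls were DMSO wells with enzyme for no effect and DMSO wells lacking enzyme for full effect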
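Test system: recombinant HKDC1 (HK5) hexokinase enzyme, produced in-house; Amount: enzyme 5 µg/mL final; Buffer or medium: Tris pH 8.0 buffer with MgCl2, Tween-20, BSA, BME; Reagent: glucose and ATP substrates; Doses: 20 µM test compound, 1% DMSO; Incubation: 90 min reaction incubation at room temperature, dark; Detection: resorufin fluorescence at 613 nm.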
UBC9 SUMO inh = inhibitors of human SUMOylation (UBC9) | HTRF SUMOylation assay, SAE1/SAE2 + UBC9, in vitro | inhibition, % at 35 µM | 290,000 compounds, 0.36% hits; in the data active = inhibition above about 50%, passing the limit was not always enough
Target sequence (P63279 whole entry, looked up): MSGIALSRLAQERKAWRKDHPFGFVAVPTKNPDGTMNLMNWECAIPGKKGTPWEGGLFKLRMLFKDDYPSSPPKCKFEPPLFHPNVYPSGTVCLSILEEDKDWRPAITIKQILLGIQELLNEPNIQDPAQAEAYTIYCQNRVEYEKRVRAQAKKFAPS
Apaf1 inhib = inhibitors of human Apaf-1 apoptosome | reconstituted apoptosome caspase-3 activity, DEVD-Rh110 fluorescence | inhibition, % at 20 µM | 330,000 compounds, 0.71% hits | AID 489030; active = inhibition of at least 40% at 20 µM;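 note: plate controls were DMSO wells for no effect and DEVD-CHO caspase inhibitor wells for full effect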
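Material: cell-free apoptosome with Apaf-1, procaspase-3 and caspase-9; Buffer or medium: Hepes pH 7.5 with detergent and BSA; Reagent: cytochrome c trigger plus (Z-DEVD)2-Rh110 caspase-3 substrate; Times: compound with Apaf-1, dATP, procaspase-3 30 min, then 50 min reaction, room temperature; Technique: Rh110 fluorescence intensity.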
Redox H2O2 prof = compounds producing H2O2 with reducing agent – biochemical, NIH compound library profiling, artefact control for MLSCN library redox annotation, primary screen; AID 878; activation, % at 10 µM; DTT-dependent redox cycling H2O2, phenol red/HRP absorbance; 100% = 100 µM peroxide control, 0% = buffer; 200,000 compounds, 0.03% hits;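 active = activation of at least 50% relative to the plate's high and low controls in the primary single-dose screen; inactive = activation below 50%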;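 note: compound incubated with DTT at 0.8 mM final as the reducing agent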
GSTO1 inh = counter-screen for RBBP9 inhibitors: inhibitors of human GSTO1. P78417. recombinant GSTO1, activity-based probe fluorescence polarization. inhibition, % at 5.96 µM. 300,000 compounds, 1.1% hits;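 active = inhibition above the campaign mean inhibition plus 3 SD, cut at about 35% in these data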;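 note: 0% = GSTO1-1 with DMSO and 100% = wells lacking GSTO1-1 enzyme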
Target sequence (P78417 whole entry, looked up): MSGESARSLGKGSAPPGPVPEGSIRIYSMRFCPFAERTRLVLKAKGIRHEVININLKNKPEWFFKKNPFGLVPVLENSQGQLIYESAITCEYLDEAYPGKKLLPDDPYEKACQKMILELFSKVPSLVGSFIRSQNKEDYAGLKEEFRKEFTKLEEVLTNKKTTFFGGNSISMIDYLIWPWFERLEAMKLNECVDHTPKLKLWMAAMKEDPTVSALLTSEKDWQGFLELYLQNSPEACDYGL
Redox H2O2 DR = redox cycling H2O2 generation, confirmed; shares compounds with Redox H2O2 prof; DTT-dependent redox cycling H2O2, phenol red-HRP absorbance; EC50, µM; 60 compounds, 40% hits;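 active = EC50 under a set limit for hydrogen peroxide production with the reducing agent DTT present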
GSTO1 confirm = confirmation of human GSTO1 inhibitors. recombinant GSTO1, probe fluorescence polarization. shares compounds with GSTO1 inh. 2,400 compounds, 54% hits. inhibition, % at 5.96 µM;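 active = inhibition above the primary screen's cutoff, its mean inhibition plus 3 SD, cut at about 35% in these data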;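 note: loss of polarization as inhibitors block binding of rhodamine sulfonate ester activity probe; 0% = GSTO1 with DMSO and 100% = wells lacking GSTO1 enzyme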
Apaf-1 inh conf = Apaf-1 inhibition, single-dose confirmed; shares compounds with Apaf1 inhib; reconstituted apoptosome, caspase-3 DEVD-Rh110 fluorescence; inhibition, % at 20 µM; 1,800 compounds, 25% hits; AID 504614;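 active = mean inhibition of at least 40% at 20 µM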;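 note: plate controls were DMSO wells for no effect and DEVD-CHO caspase inhibitor control wells for full effect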
Rh110 interf inh = interferes with Rh110 fluorescence, flagging false Apaf-1 inhibitors. shares compounds with Apaf1 inhib. Rh110 fluorescence interference, quenched caspase reaction. activation (fluorescence interference), % at 20 µM. 1,800 tested, under 10 active;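 active = signal rise of 40% or more at 20 µM, treated as a fluorescence artifact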
Apaf1 inh interf = Apaf-1 inhibitor counter-screen fluorescence artifact. shares compounds with Apaf1 inhib. fluorescence interference counterscreen, Apaf-1 assay format. IC50, µM. 460 tested, under 10 active. AID 588538; call rule not given here
HKDC1 act conf2 = confirmation of human HKDC1 activators; recombinant HKDC1, G6PDH/diaphorase resazurin fluorescence; hits give low values; 740 compounds, 14% hits; AID 504708; shares compounds with HKDC1 inh; inhibition, % at 20 µM;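 active = inhibition at or below a set negative limit, negative inhibition meaning the enzyme was activated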
Numbers without * were called inactive; ? = inconclusive; . = no result shown. This is a sample that favours compounds with a hit; in the whole collection about 1.4% have one here.

SMILES | HKDC1 inh | UBC9 SUMO inh | Apaf1 inhib | Redox H2O2 prof | GSTO1 inh | Redox H2O2 DR | GSTO1 confirm | others
CCOc1ccccc1CN1CCNC(=O)C1CC(=O)NCc1ccccn1 (configuration not stated) | -4.7 | 2.5 | 8.1 | . | 1.9 | . | .
COc1ccc(CNC(=O)c2noc(C(C)C)c2[N+](=O)[O-])cc1 | -8.6 | 2.4 | 11.8 | -0.5 | 22.8 | . | .
O=C(CCS(=O)(=O)c1ccccc1)N1CCN(c2ccccc2)CC1 | -3.8 | -5.9 | 1.5 | . | 4.2 | . | .
C=CCn1c(SCC(=O)Nc2ccc(F)cc2)nc2ccccc2c1=O | 0.1 | 1.2 | 5.4 | . | -1.6 | . | .
CCOc1ccc(C(=O)NC(C(=O)NCc2cccnc2)C(C)C)cc1 (configuration not stated) | -7.7 | -5.3 | -6.8 | . | -6.7 | . | .
CC(C)c1ccc(S(=O)(=O)/N=C2/C=C(Sc3ncn[nH]3)C(=O)c3ccccc32)cc1 | 63.9* | 90.0* | . | 93.0* | 85.1* | 13* | . | HKDC1 act conf2=60.8
CCC(=O)Nc1c(C#N)c2nc3ccccc3nc2n1-c1ccccc1C | 3.5 | -6.2 | 36.1 | -0.4 | 24.2 | . | .
CCCc1nc2c(=O)n(C)c(=O)nc-2n(C)n1 | 3.3 | 97.9* | . | 127.5* | . | 1.51* | .
COc1cc(C(=S)N2CCCCC2)ccc1OCC(=O)Nc1ccc(F)cc1 | 5.0 | 5.2 | 14.4 | . | 2.6 | . | .
COCc1c(C(=O)N2CCN(c3ccccc3C)CC2)oc2ccccc12 | 2.7 | . | 28.4 | . | . | . | .
Cc1ccc(N=Nc2c(N)[nH]n3c(=O)cc(-c4ccccc4)nc23)cc1 | -24.6 | -38.9 | 54.9* | -4.5 | 7.9 | . | . | Apaf-1 inh conf=63.8*;Rh110 interf inh=3.8;Apaf1 inh interf=>100
Nc1cc2nsnc2cc1Br | -4.3 | 100.0* | 98.2* | 361.7* | 92.4* | >50 | 90.6* | Apaf-1 inh conf=99.1*;Rh110 interf inh=5.6;Apaf1 inh interf=>100
CCc1ccc(S(=O)(=O)/N=C2\C=C(Nc3ccc(C(=O)O)cc3)C(=O)c3ccccc32)cc1 | 53.7* | ? | 96.4* | . | 93.9* | . | 91.2* | Apaf-1 inh conf=89.2*;Rh110 interf inh=-0.1;Apaf1 inh interf=>100;HKDC1 act conf2=59.8
COC(OC)C1(CCc2ccccc2)NC(=O)NC1=O (configuration not stated) | -4.0 | . | . | . | . | . | .
CCCCn1c(NC(=O)c2ccccc2Cl)c(C#N)c2nc3ccccc3nc21 | 16.7 | . | 92.7* | 311.2* | 94.3* | >50 | 64.1* | Apaf-1 inh conf=59.1*;Rh110 interf inh=-0.9;Apaf1 inh interf=>100
CCCCn1c(NS(=O)(=O)c2ccc(C)cc2)c(S(=O)(=O)c2ccccc2)c2nc3ccccc3nc21 | 1.1 | 100.5* | . | 96.6* | 78.3* | >50 | 70.7*
COc1cc(CCc2ccccc2)c(C(=O)O)c(O)c1C/C=C(/C)CCC=C(C)C | 6.8 | . | 43.3* | . | . | . | . | Apaf-1 inh conf=36.8;Rh110 interf inh=18.0
Cc1cccc(/C=C2/Sc3ccc(C(=O)NCCN4CCCC4)cc3NC2=O)c1 | 3.4 | 6.0 | 33.2 | . | -41.0 | . | .
CCOC(=O)N1CCN(Cc2nnc(-c3cccc(Br)c3)o2)CC1 | -9.3 | -2.4 | -0.9 | . | 1.5 | . | .
CN(CC(=O)Nc1cccc(F)c1)C(=O)c1sc2ccccc2c1Cl | 3.0 | . | 57.1* | . | . | . | . | Apaf-1 inh conf=36.0;Rh110 interf inh=3.5
Cc1ccc(C)c(S(=O)(=O)Nc2cc(SCC(=O)O)c(O)c3ccccc23)c1 | 63.4* | 80.4 | . | 101.2* | 87.0* | >50 | . | HKDC1 act conf2=55.2
CCOC(=O)CNC(=O)/C=C/c1ccc2c(c1)OCO2 | 0.0 | 12.4 | -1.9 | -1.9 | 9.2 | . | .
CCN1C(=O)C2(C(C#N)=C(N)Oc3c2c(C)nn3-c2ccccc2)c2ccccc21 (configuration not stated) | 6.8 | 23.4 | 5.8 | 2.2 | 38.9* | . | 9.7
COc1ccc2cc1Oc1ccc(cc1)C[C@H]1c3c(cc4c(c3Oc3cc5c(cc3OC)CCN(C)[C@@H]5C2)OCO4)CCN1C | -0.2 | 9.2 | 49.2* | . | 6.5 | . | . | Apaf-1 inh conf=18.2;Rh110 interf inh=-6.0
Cc1ccc(S(=O)(=O)/N=C2/C=C(Sc3ncn[nH]3)C(=O)c3ccccc32)c(C)c1 | . | 95.5* | . | 83.3* | 91.2* | 12.5* | 92.7*
SMILES | HKDC1 inh | UBC9 SUMO inh | Apaf1 inhib | Redox H2O2 prof | GSTO1 inh | Redox H2O2 DR | GSTO1 confirm | others
CCOc1cc(/C=C2\CCn3c2nc2cc(Cl)ccc2c3=O)ccc1O | 5.8 | -18.3 | 15.1 | . | -0.8 | . | .
COc1ccc(OC)c(-c2csc(NC(=O)CSCc3c(C)noc3C)n2)c1 | 4.5 | . | 13.6 | . | 12.8 | . | .
CC1(C)Cc2cccc(OCC(=O)N3CCN(c4cccc(Cl)c4)CC3)c2O1 | -2.6 | . | 15.4 | . | 3.8 | . | .
O=C1C=C(N(CCO)Cc2ccccc2)c2ccccc2C1=O | 35.0* | 64.4* | . | 129.0* | . | 3.11* | . | HKDC1 act conf2=29.1
[O-][n+]1onc2c1CCC(=N/O)/C2=N\Nc1ccccc1 | . | 47.0 | -8.6 | . | 39.5* | . | 12.5
NC(=O)C1CCN(C2=C(Cl)C(=O)c3ccccc3C2=O)CC1 | 46.7* | 7.6 | 73.1* | 355.9* | 86.8* | >50 | 80.0* | HKDC1 act conf2=73.0
CC[C@@H](C)[C@H](NC(=O)Cc1c(C)c2c(cc(C)c3c(C)c(C)oc32)oc1=O)C(=O)O | 1.9 | 45.3 | 20.4 | . | . | . | .
CC(C)(CC(=O)O)CC(=O)Nc1ccc(Cl)c(Cl)c1 | -2.4 | 11.1 | -0.9 | . | -0.3 | . | .
Cc1ccc(S(=O)(=O)/N=C2/C=C(Sc3ncn[nH]3)C(=O)c3ccccc32)cc1 | 69.2* | 95.1* | . | 119.6* | 96.3* | 11.8* | 88.0* | HKDC1 act conf2=63.3
O=C(O)CN1CCNCCN(CC(=O)O)CCNCC1 | -0.4 | . | . | . | . | . | .
O=C(CCNC(=O)c1ccc(Br)cc1)NNC(=O)c1ccccc1 | -6.8 | . | 6.1 | . | . | . | .
O=C1C(Nc2ccccc2)=C/C(=N/S(=O)(=O)c2cccs2)c2ccccc21 | 67.7* | 49.1 | . | 102.3* | 84.2* | >50 | 95.1* | HKDC1 act conf2=65.0
CC(CCC(=O)NN)C1CCC2C3CCC4CC(O)CCC4(C)C3CCC12C (configuration not stated) | 1.0 | . | . | . | . | . | .
Cc1sc2ncnc(N3CCC(C(=O)N(C)CC(=O)Nc4ccccc4Cl)CC3)c2c1C | -5.7 | 9.9 | 59.9* | . | 0.3 | . | . | Apaf-1 inh conf=35.2;Rh110 interf inh=0.9
CC(C)CNC(=O)C1CCN(S(=O)(=O)c2ccc3c(c2)OCCO3)CC1 | -10.3 | . | 1.8 | . | 3.2 | . | .
Cc1cccc(N2CCC(N3CCN(C4CCCCC4)C(CCO)C3)CC2)c1C (configuration not stated) | 10.7 | 10.7 | 1.0 | -0.7 | -4.1 | . | .
CCN(CC(=O)Nc1ccccc1OC)C(=O)c1ccccc1Sc1ccccc1C#N | 2.3 | . | 58.3* | . | . | . | . | Apaf-1 inh conf=41.7*;Rh110 interf inh=9.4;Apaf1 inh interf=>100
